The test system of one data set is hM5. Conditions: read-out: hM5 EC50; 96 well-format FlexStation II, initial optimization; cited from earlier work.
In another data set the target is T1, human M5 (Homo sapiens, UniProt P08912).
T1 sequence (P08912 1-532): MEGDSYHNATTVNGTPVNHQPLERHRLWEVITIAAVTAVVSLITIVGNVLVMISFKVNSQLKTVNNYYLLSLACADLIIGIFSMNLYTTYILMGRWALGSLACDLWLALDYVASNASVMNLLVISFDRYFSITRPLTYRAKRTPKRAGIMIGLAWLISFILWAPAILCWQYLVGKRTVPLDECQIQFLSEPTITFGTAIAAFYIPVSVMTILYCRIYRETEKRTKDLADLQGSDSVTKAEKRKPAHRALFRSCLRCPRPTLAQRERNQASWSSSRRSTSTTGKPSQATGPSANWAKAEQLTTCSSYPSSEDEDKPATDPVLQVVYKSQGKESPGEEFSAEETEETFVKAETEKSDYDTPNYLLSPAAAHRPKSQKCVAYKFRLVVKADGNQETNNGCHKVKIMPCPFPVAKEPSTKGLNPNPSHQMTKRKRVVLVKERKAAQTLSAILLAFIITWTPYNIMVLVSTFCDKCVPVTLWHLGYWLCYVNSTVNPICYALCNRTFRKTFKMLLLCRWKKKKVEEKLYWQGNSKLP
In words: calcium mobilization assay, hM5-CHO cells, FDSS7000. The class given is cell-based. Summed up: (§1)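 CHO cells stably expressing human or rat M5 were grown in Ham's F-12 with 10% FBS, 20 mM HEPES and 500 μg/mL G418 (37 °C, 5% CO2), then plated at 20 000 cells/well without G418 the day before. Cells were loaded with 1.15 μM Fluo-4 AM for 45 min at 37 °C in HBSS, 20 mM HEPES and 2.5 mM probenecid. Test compound was given as a 10-point 1:3 series from 30 μM final for 2.5 min, then ACh EC20 for 1 min, with calcium read on FDSS7000. EC50 and efficacy came from a four-parameter logistic fit.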
In general terms: A change in cytosolic calcium serves as a functional read-out for many receptors and channels.

The nature of data set [1]: plasma protein binding, human. The class given is in vitro ADME.
Data set [2] can be described thus: hepatic microsomal intrinsic clearance, human. The class given is in vitro ADME. Conditions: based on microsomal intrinsic clearance (CLint).
The next data set can be described thus: rat brain distribution. Conditions: male, Sprague-Dawley, brain and plasma. The data set is classed as in vivo. Summed up:
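Male Sprague–Dawley rats received a single IV or IP cassette dose of 0.20–0.25 mg/kg, with n = 1 animal per cassette. Vehicle was ethanol/PEG400/DMSO, with excipient levels adjusted for solubility, at 0.5 mL/kg iv or 3 mL/kg ip. Plasma and brain were sampled nonserially and quantified by LC-MS/MS (positive ESI, MRM).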

Data set [3] in a line: metabolite identification in rat hepatic microsomes. The data set is classed as in vitro ADME. The settings on record: rat and human hepatic microsomes, result in words. Summed up:
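Test compound was incubated with rat hepatic microsomes, run alongside human microsomes. Metabolite structures were proposed from LC-UV/MSn data, and major metabolites were assigned by relative peak areas.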

A short description of data set [4]: brain homogenate binding, rat. The class given is in vitro ADME.
A further data set concerns the target T2, rat M5 (Rattus norvegicus, UniProt P08911).
T2 sequence (P08911 1-531): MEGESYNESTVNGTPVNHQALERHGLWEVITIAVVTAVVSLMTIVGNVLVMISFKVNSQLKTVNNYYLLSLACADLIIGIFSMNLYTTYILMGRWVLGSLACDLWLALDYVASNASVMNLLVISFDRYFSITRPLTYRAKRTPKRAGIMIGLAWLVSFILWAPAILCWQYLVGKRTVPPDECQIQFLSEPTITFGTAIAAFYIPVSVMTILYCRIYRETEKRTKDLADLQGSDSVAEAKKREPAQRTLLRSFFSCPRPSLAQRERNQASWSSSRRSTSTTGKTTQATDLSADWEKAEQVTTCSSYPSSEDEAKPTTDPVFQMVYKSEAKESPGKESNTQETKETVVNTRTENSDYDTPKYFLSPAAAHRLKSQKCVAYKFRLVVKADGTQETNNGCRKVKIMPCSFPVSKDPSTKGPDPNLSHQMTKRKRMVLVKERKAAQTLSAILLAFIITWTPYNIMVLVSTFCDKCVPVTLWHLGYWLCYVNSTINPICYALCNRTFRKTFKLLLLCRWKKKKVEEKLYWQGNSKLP
Description: calcium mobilization assay, rM5-CHO cells, FDSS7000. The data set is classed as cell-based. The settings on record: functional calcium assay, n = 3. Summed up: as §1

Data set [5] is described as follows: plasma protein binding, rat. The class given is in vitro ADME.

For orientation: EC50 means the concentration at which the effect is half-maximal. What is called fraction unbound is free concentration divided by total concentration. The Kp is tissue or fluid exposure divided by exposure in the circulation.

In the case of `CCN(Cc1ccccc1C(F)(F)F)C(=O)C1CCN(S(=O)(=O)c2ccc3[nH]ncc3c2)CC1` [ML380, 1-((1H-indazol-5-yl)sulfonyl)-N-ethyl-N-(2-(trifluoromethyl)benzyl)piperidine-4-carboxamide, reference compound], the concentration for a half-maximal effect (EC50) is 0.19 µM in the data set with hM5 and 1.1 µM at human M5 (hM5 EC50, PAM, 384-well FDSS7000). Moreover, at human M5 (FDSS7000 versus FlexStation II conditions), the “rightward shift in M5 PAM potency” value is recorded as ~ 5 fold.
Turning to `CCN(C(=O)C1CCN(S(=O)(=O)c2ccc3[nH]ncc3c2)CC1)[C@@H]1CCc2ccccc21` [Compound 8, N-Ethyl-N-[(1R)-indan-1-yl]-1-(1H-indazol-5-ylsulfonyl)-piperidine-4-carboxamide], the fraction unbound was found to be 0.019 in data set [1], 0.017 in [4] and 0.043 in data set [5]. In addition, the “predicted hepatic clearance CLhep, human” value in data set [2] was 20.8 mL/min/kg. In addition, the Kp in “rat brain distribution” is 0.17. This molecule also returned a Kp uu in the data set “rat brain distribution” of 0.07. For the same molecule, the “metabolism in MetID studies” value in data set [3] is reported as “extensive oxidative metabolism”. Also, the “rM5 % ACh Max” value at rat M5 (PAM) is listed as 63% ± 3%. The EC50 at rat M5 (rM5 EC50, PAM) was 0.409 µM; on rat M5 (rM5 pEC50 ± SEM, PAM), 0.38 µM; on human M5 (hM5 EC50, PAM, functional calcium assay, n = 3), 0.481 µM; on human M5 (hM5 pEC50 ± SEM, PAM, functional calcium assay, n = 3), 0.457 µM.
